The target in data set [1] is cGMP-dependent 3',5'-cyclic phosphodiesterase (Homo sapiens, UniProt O00408). Description: Inhibition of PDE2 (unknown origin) using [3H]cAMP or [3H]cGMP as substrate measured after 30 mins by liquid scintillation counting method.
A further data set addresses Phosphodiesterase 1 (Homo sapiens, UniProt P54750+Q01064+Q14123). Description: Inhibition of PDE1 (unknown origin) using [3H]cAMP or [3H]cGMP as substrate measured after 30 mins by liquid scintillation counting method. Type of data set: protein assay.
The target in a further data set is Phosphodiesterase 4 (Homo sapiens, UniProt P27815+Q08499+Q07343+Q08493). Description: Inhibition of PDE4 (unknown origin) using [3H]cAMP or [3H]cGMP as substrate measured after 30 mins by liquid scintillation counting method. It is filed as protein assay.
Data set [2] deals with cGMP-specific 3',5'-cyclic phosphodiesterase (Homo sapiens, UniProt O76074). Description: Inhibition of PDE5 (unknown origin) using [3H]cAMP or [3H]cGMP as substrate measured after 30 mins by liquid scintillation counting method.
The target of data set [3] is High affinity cGMP-specific 3',5'-cyclic phosphodiesterase 9A (Homo sapiens, UniProt O76083). Description: Inhibition of PDE9 (unknown origin) using [3H]cAMP or [3H]cGMP as substrate measured after 30 mins by liquid scintillation counting method.
Chain of High affinity cGMP-specific 3',5'-cyclic phosphodiesterase 9A (O76083 whole entry): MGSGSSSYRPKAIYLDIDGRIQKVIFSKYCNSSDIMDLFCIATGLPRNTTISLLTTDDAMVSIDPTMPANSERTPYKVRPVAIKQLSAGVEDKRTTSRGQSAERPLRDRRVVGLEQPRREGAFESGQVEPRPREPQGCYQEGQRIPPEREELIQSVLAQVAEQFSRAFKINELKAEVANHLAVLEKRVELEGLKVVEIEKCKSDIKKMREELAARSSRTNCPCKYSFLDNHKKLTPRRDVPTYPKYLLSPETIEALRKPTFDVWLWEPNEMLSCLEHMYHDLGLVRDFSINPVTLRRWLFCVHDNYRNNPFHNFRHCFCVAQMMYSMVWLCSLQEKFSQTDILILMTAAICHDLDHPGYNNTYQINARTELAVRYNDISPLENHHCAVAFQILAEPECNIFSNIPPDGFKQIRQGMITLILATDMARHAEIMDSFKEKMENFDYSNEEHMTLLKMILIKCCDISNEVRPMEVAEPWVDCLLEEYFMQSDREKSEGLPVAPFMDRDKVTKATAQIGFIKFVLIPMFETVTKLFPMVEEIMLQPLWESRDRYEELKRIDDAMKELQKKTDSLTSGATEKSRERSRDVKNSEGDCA
The target of data set [4] is cAMP and cAMP-inhibited cGMP 3',5'-cyclic phosphodiesterase 10A (Homo sapiens, UniProt Q9Y233). Description: Inhibition of PDE10 (unknown origin) using [3H]cAMP or [3H]cGMP as substrate measured after 30 mins by liquid scintillation counting method.
Chain of cAMP and cAMP-inhibited cGMP 3',5'-cyclic phosphodiesterase 10A (Q9Y233 whole entry): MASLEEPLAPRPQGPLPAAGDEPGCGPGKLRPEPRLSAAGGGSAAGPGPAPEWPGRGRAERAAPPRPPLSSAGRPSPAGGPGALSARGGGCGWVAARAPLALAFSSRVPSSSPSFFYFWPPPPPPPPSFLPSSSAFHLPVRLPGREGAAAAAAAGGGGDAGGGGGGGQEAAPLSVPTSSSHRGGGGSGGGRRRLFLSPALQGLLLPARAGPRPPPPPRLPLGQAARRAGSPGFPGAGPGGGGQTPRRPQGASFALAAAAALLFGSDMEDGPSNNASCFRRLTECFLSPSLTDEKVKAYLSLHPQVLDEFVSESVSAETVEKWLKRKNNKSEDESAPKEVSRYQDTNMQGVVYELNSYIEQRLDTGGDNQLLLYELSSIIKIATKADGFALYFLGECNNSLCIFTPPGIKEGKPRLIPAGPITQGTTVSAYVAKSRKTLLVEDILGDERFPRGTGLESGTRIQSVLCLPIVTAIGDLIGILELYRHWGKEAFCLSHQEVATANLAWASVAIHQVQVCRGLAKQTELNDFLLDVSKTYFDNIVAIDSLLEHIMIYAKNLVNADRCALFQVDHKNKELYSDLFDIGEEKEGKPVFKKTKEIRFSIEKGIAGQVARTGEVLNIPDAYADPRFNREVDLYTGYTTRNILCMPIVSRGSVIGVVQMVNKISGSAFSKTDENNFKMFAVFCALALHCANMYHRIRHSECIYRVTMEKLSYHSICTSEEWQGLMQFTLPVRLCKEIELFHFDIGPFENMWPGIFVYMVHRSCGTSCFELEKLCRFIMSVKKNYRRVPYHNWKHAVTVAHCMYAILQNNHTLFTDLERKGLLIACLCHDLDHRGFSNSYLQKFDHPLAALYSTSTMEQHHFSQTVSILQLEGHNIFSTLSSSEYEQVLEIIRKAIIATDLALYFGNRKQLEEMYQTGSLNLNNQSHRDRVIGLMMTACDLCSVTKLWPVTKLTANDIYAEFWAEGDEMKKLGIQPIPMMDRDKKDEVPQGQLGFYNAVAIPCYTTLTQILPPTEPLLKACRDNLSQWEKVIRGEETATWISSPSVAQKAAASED
A short description of data set [5]: Toxicity in ICR mouse assessed as effect on locomotory activity at 0.5 to 2 mg/kg, ig administered as single dose via gavage measured for 10 mins. It is filed as organism-based. The note with it: in vivo, po. In short, it runs like this: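 Locomotor activity test in chronically stressed mice; locomotion counts recorded 10 minutes after a single oral treatment. Mean ± SEM, n = 6.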

A short description of data set [6]: Half life in ICR mouse at 2 mg/kg, po by LC-MS/MS analysis. Type of data set: ADME, organism-based. The note with it: in vivo.
Data set [7] can be described thus: Tmax in ICR mouse at 2 mg/kg, po by LC-MS/MS analysis. To be noted: in vivo. Type of data set: ADME, organism-based.
The nature of data set [8]: Cmax in ICR mouse at 2 mg/kg, po by LC-MS/MS analysis. It is filed as ADME, organism-based. The arrangement: dose 2 mg/kg, route oral. The note with it: in vivo.
A short description of data set [9]: AUC (0 to infinity) in ICR mouse at 2 mg/kg, po by LC-MS/MS analysis. Type of data set: ADME, organism-based. The arrangement: dose 2 mg/kg, time infinity, route oral. To be noted: in vivo.
Data set [10] can be described thus: Ratio of drug level in ICR mouse brain to plasma at 2 mg/kg, po measured after 0.5 hrs by LC-MS/MS analysis. The note with it: brain and plasma, read-out: BPR. It is filed as ADME, organism-based. The method, boiled down: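 Oral dose of 2 mg/kg in mice. Brain and plasma drug levels taken at 0.5 h after oral administration, and expressed as brain-to-plasma ratio.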

Data set [11] relates to Mus musculus. Description: Anxiolytic activity in ICR mouse model of chronic stress-induced cognitive impairment assessed as increase in time spent in open arms at 2 mg/kg, ip measured for 5 mins test period by elevated plus maze test. It is filed as functional, organism-based.
The species entered for data set [12] is Mus musculus. Description: Inhibition of PDE2 in mouse HT22 cells assessed as suppression of corticosterone-induced decrease in cGMP level at 1 uM after 24 hrs by ELISA. It is filed as cell-based. In short, it runs like this:
(§1)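 Corticosterone at 100 μM applied to HT-22 cells for 30 min, followed by compound for 24 h. Intracellular cGMP and cAMP levels measured. Mean ± SEM, n = 6; compared with vehicle-treated corticosterone group.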

For data set [13], the species on record is Mus musculus. Description: Inhibition of PDE2 in mouse HT22 cells assessed as suppression of corticosterone-induced decrease in cAMP level at 1 uM after 24 hrs by ELISA. It is filed as cell-based. The method, boiled down: as §1
The test system of data set [14] is Mus musculus. Description: Anxiolytic activity in ICR mouse model of chronic stress-induced cognitive impairment assessed as increase in time spent in open arms at 0.5 mg/kg, ip measured for 5 mins test period by elevated plus maze test. It is filed as functional, organism-based. In short, it runs like this: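 Chronically stressed mice given the reference drug at 0.5 mg/kg i.p., then tested in the elevated plus-maze for open-arm measures. Mean ± SEM, n = 6, versus vehicle-treated stressed group.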

Molecules are shown by their SMILES. Calls of active or inactive are those of the source. The rule behind the calls is not given here. Some results are limits rather than exact numbers.

These results are taken from ChEMBL document CHEMBL4371070, “Design, synthesis of novel purin-6-one derivatives as phosphodiesterase 2 (PDE2) inhibitors: The neuroprotective and anxiolytic-like effects” (Bioorg Med Chem Lett, 2019).

Chain of cGMP-dependent 3',5'-cyclic phosphodiesterase (O00408 whole entry): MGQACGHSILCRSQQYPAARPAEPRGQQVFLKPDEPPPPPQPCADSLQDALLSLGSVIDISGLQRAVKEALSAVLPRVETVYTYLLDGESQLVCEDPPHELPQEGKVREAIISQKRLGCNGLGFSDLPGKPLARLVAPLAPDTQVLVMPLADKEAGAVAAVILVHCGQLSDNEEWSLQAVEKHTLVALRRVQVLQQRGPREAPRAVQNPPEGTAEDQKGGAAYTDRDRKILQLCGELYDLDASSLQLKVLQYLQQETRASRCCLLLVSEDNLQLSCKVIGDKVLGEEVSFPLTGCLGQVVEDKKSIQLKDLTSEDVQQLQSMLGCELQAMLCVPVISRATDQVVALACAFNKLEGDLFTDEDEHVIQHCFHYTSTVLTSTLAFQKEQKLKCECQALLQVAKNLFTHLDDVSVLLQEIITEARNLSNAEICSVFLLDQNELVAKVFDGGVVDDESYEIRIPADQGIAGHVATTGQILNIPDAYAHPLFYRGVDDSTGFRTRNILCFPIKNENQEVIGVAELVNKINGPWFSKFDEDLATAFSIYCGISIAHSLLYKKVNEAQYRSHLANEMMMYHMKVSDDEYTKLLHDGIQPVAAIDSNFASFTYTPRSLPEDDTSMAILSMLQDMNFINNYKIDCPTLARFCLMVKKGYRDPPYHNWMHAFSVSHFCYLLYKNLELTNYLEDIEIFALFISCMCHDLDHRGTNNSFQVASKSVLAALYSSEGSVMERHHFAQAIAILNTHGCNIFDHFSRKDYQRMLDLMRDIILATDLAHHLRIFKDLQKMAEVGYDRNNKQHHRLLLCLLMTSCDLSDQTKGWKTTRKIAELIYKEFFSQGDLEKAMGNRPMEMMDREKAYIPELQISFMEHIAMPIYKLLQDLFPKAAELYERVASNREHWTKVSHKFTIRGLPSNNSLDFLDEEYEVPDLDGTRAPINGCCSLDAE

On to `CCCCCCn1cnc2c(=O)[nH]c(Cc3ccc(OC)cc3)nc21`, for which, in data set [1], the IC50 turned out to be 3.79 µM.

On to `CCCCC(CC)Cn1cnc2c(=O)[nH]c(Cc3ccc(OC)cc3)nc21` (stereo unspecified), for which the IC50 is 0.081 µM in data set [1]; more than 500 µM at Phosphodiesterase 1; more than 500 µM on Phosphodiesterase 4; more than 500 µM in data set [2]; 32.3 µM in data set [3]; more than 500 µM in data set [4]. The Activity result in data set [5] is given as “Non-Toxic”. Besides, the half-life in data set [6] is 84 min. Besides, the Tmax in data set [7] is 31.8 min. This compound came in with a Cmax in data set [8] of 0.511 µg/mL. In addition, the AUC(0-inf) in data set [9] was found to be 0.646 µg·h/mL. In [10], the Kp at 0.5 h came out at 0.56.

On to `CCCCn1cnc2c(=O)[nH]c(Cc3ccc(OC)cc3)nc21`, for which inhibition in data set [1] was half-maximal at 1.94 µM (IC50). On the same count and under the same terms, the same measure for `COc1cccc(CCn2cnc3c(=O)[nH]c(Cc4ccccc4)nc32)c1`: 11 µM; for `COc1ccc(CCn2cnc3c(=O)[nH]c(Cc4ccc(OCc5ccccc5)cc4)nc32)cc1OC`: more than 50 µM; for `CCCCCCCCn1cnc2c(=O)[nH]c(Cc3ccc(OCc4ccccc4)cc3)nc21`: 2.63 µM. On the same count and under the same terms, the same measure for `CCCCCCCCn1cnc2c(=O)[nH]c(Cc3ccccc3)nc21`: 4.28 µM. On the same count and under the same terms, the same measure for `CCCCC(CC)Cn1cnc2c(=O)[nH]c(Cc3ccccc3)nc21` (stereo unspecified): 1.24 µM; for `CCCCCCn1cnc2c(=O)[nH]c(Cc3ccc(OCc4ccccc4)cc3)nc21`: 3.91 µM; for `CC(c1cccc2ccccc12)N1C=NC2C(=O)NC(Cc3ccccc3)=NC21` (stereo unspecified): 0.57 µM.

Take `O=c1[nH]c(Cc2ccccc2)nc2c1ncn2CCc1ccccc1`: it took 7.27 µM to reach half-maximal inhibition in [1] (IC50). Against the preceding compound, the IC50 is about 13-fold higher. With `CCCCCCn1cnc2c(=O)[nH]c(Cc3ccccc3)nc21`, half-maximal inhibition in [1] (IC50) required 5.94 µM. Still for that read-out and setting: the same measure for `CC(CCc1ccccc1)n1cnc2c(=O)[nH]c(Cc3ccccc3)nc21` (stereo unspecified): 0.31 µM; for `O=c1[nH]c(Cc2ccccc2)nc2c1ncn2CCc1c[nH]c2ccccc12`: more than 50 µM.

In [1], `CCCCn1cnc2c(=O)[nH]c(Cc3ccccc3)nc21` yielded a concentration for half-maximal inhibition (IC50) of 4.32 µM.

In the case of `O=c1[nH]c(Cc2ccccc2)nc2c1ncn2CCc1cccs1`, the IC50 in data set [1] turned out to be 17 µM. For the compound `CCCCn1cnc2c(=O)[nH]c(Cc3ccc(OCc4ccccc4)cc3)nc21`, the IC50 in [1] is 5.46 µM. For the compound `CN1C(=O)CN=C(c2ccccc2)c2cc(Cl)ccc21`, the result with Mus musculus [11] was Active. As for `O=c1[nH]c(Cc2ccc(OCc3ccccc3)cc2)nc2c1ncn2CCc1ccccc1`, in data set [1], half-maximal inhibition (IC50) was put at 5.8 µM.

In the case of `CCCCC(CC)Cn1cnc2c(=O)[nH]c(Cc3ccc(OCc4ccccc4)cc3)nc21` (stereo unspecified), the IC50 in [1] is 0.072 µM; on Phosphodiesterase 1, more than 500 µM; against Phosphodiesterase 4, more than 500 µM; in [2], more than 500 µM; in [3] it was 13.9 µM; in data set [4] it was more than 500 µM. In turn, `O=c1[nH]c(Cc2ccccc2)nc2c1ncn2Cc1ccc2ccccc2c1` yielded an IC50 in [1] of 3.99 µM. For the compound `COc1ccc(Cc2nc(O)c3c(C)nc([C@@H](CCCc4ccccc4)[C@@H](C)O)n3n2)cc1OC`, the inhibition entry in the data set filed under Mus musculus [12] and in the data set listed under Mus musculus [13] was “Active” in each case. For the same compound, the result in the data set on Mus musculus [14] was inactive. As for `COc1ccc(CCn2cnc3c(=O)[nH]c(Cc4ccccc4)nc32)cc1OC`, in [1], the IC50 was 40.3 µM.
